An excerpt weighted towards active compounds, which were near 1.8% of everything screened.
Jurkat NFkB inh: lowers PMA/ionomycin-induced NF-kB signal in Jurkat cells; PMA/ionomycin-induced NF-kB luciferase reporter, luminescence; AID 435003; inhibition, % at 4 µM; 330,000 compounds, 0.53% hits; in the data active = inhibition above about 50%
Lipid droplet: hepatic lipid droplet formation modulation. AML12 mouse hepatocytes, oleate lipid droplets, BODIPY imaging. 240,000 compounds, 0.4% hits. inhibition, % at 6.5 µM;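 active = lipid droplet intensity inhibited by at least 50%, with more than 500 cells counted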
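Assay system: AML12 hepatocytes (mouse) / Also added: 100 µM oleic acid challenge / Times: overnight treatment with compound plus oleate / Detection: high-content imaging of BODIPY-stained droplets and DAPI nuclei / Evaluation: % inhibition of lipid droplet signal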
H9c2 TAG inh: inhibitors of triacylglycerol accumulation; H9c2 cells, Nile Red lipid (TAG) fluorescence; cells loaded with 200 µM oleic acid; inhibition, % at 12.5 µM; 230,000 compounds, 0.66% hits;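 active = pattern-corrected inhibition of lipid staining of at least 50% with the nuclear-stain viability signal not falling by more than 50%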;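 also: 0% = DMSO wells and 100% = triacsin C control wells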
Gli-Sufu block: blocks Gli-Sufu signaling in a luciferase reporter; Sufu-KO-LIGHT fibroblasts, Gli luciferase reporter luminescence; inhibition, % at 5 µM; 340,000 compounds, 0.74% hits; AID 588413;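 active = inhibition above about 55%, limit read from the data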;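 also: 0% = DMSO-treated cells and 100% = wells with medium but no cells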
697 NFkB inh: inhibitors of the PMA/ionomycin-induced NF-kB reporter in 697 B cells | 697 B-cell NF-kB luciferase reporter, 16 h | inhibition, % at 4 µM | 330,000 compounds, 0.33% hits; in the data active = inhibition above about 35%
iPSC survival up: enhancers of human iPSC single-cell survival; survival enhancement, % at 20 µM; hiPSC single-cell survival, ATPlite luminescence; 100% = ROCK inhibitor wells, 0% = DMSO; AID 602274; 360,000 compounds, 0.044% hits; in the data active = survival enhancement above about 18%;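 also: cells exposed to compounds for 16 hours before the ATP read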
An asterisk follows results filed as active; . = not tested or not shown.

SMILES	Jurkat NFkB inh	Lipid droplet	H9c2 TAG inh	Gli-Sufu block	697 NFkB inh	iPSC survival up
CCOC(=O)/C(=C\c1ccc(OC(F)F)cc1)C1=Nn2c(nnc2-c2ccc(Cl)cc2)SC1	.	2	99	56*	.	-3
COc1cc(C(=O)Oc2ccccc2/C=N/NC(=O)c2ccc(C)c(Cl)c2)cc(OC)c1OC	28	-4	.	20	-34	-1
O=C(NCc1ccc2c(c1)OCO2)c1cc(=O)[nH]c2ccccc12	-3	-18	3	2	1	-1
Cc1sc(-c2ccccn2)nc1OC(=O)c1ccc(Cl)c(Cl)c1	-7	.	5	3	21	19*
Cc1cc(Cl)n2c(nc3cc(F)c(F)cc32)c1C#N	.	1	88	62*	.	4
CCCc1ccc(C(O)c2ncc(-c3ccccc3)[nH]2)cc1 (stereo unspecified)	.	.	-11	.	.	-1
CCn1cc(C(=O)N[C@@H](CCSC)C(=O)NCCCn2ccnc2)c(=O)c2cc3c(cc21)OCO3	-13	-19	.	-5	-14	0
COc1cccc(NC(=O)N(C)C[C@H]2OCc3cnnn3CCCC(=O)N([C@H](C)CO)C[C@@H]2C)c1	.	.	5	.	.	0
COc1ccc(/C=C/C(=O)c2cc(F)ccc2OC(=O)c2ccccc2OC)cc1OC	.	-240	56*	44	.	0
COc1cc(OC)c2c(-c3ccccc3)cc(=O)oc2c1C(CCN1CCCC(C)C1)c1ccc(N(C)C)cc1 (stereo unspecified)	-6	4	94*	14	2	-4
CCc1ccc(Nc2n[n+](-c3ccccc3)c(-c3cccc(C)c3)s2)cc1	9	.	-6	70*	-9	-2
COc1ccc(OC)c(Nc2c3ccccc3nc3ccccc23)c1	31	4	.	30	-67	-1
CCCCOc1ccc(OC(=O)c2cccnc2)cc1	-10	.	11	31	-37	2
C=C(C)COC(=O)c1ccccc1C(=O)OCC1(C)CO1 (stereo unspecified)	.	.	1	0	.	0
O=c1oc2ccccc2cc1-c1nc2ccccc2o1	-86	.	.	-15	-98	-2
CC(=O)c1cccc(NC(=O)c2cc(-c3cccs3)on2)c1	-79	6	.	-13	1	-1
COc1cc2c(cc1OC)C(c1cc(Br)ccc1F)N(C(=O)CCl)CC2 (stereo unspecified)	42	-10	.	7	-33	21*
c1ccc(-[n+]2nc(Nc3cccc4ccccc34)sc2-c2c3ccccc3cc3ccccc23)cc1	26	.	106*	50	-1	-4
Oc1cc(-c2cccnc2)cc2cccnc12	0	.	56*	29	-1	-2
COC(=O)C1=C(C)N(Cc2ccccc2)C(=NCc2cccc(Cl)c2)N[C@H]1c1cccc(F)c1	-7	.	120*	22	2	-3
CC(C)(C)c1cc(CCC(=O)N2CCNCC2)c(C(C)(C)C)cc1O	10	-3	55*	5	0	-1
CCC(C(=O)Nc1ccc2[nH]ncc2c1)c1ccccc1 (stereo unspecified)	1	3	.	21	-14	62*
CCCCCCCCCCOC(=O)Cn1c(COc2ccccc2C)[n+](C)c2ccccc21	45	-62	.	85*	30	0
COc1ccc(-n2nc3c(N4CCC(C(=O)N5CCCCCC5)CC4)nnc(C)c3c2C)cc1	28	21	.	10	-1	0
Cc1ccc(NC(=O)c2ccsc2)cc1NS(C)(=O)=O	-10	.	.	-2	18	0
SMILES	Jurkat NFkB inh	Lipid droplet	H9c2 TAG inh	Gli-Sufu block	697 NFkB inh	iPSC survival up
Cc1ccc(-c2ccc(/C=N\NC(=O)c3cc4c(ccc5ccccc54)o3)o2)cc1[N+](=O)[O-]	19	.	64*	3	10	2
CC1(C)CNC(=O)CC(C)(C)N1	8	12	.	-18	21	-2
Cn1cnnc1SCC(=O)c1ccc2c(c1)OCO2	-11	15	14	1	-28	22*
CN(C)c1ccc(C=c2c3ccccc3n3c2cc(-c2ccccc2)[n+]3C)cc1	.	.	4	86*	.	-4
Cc1ccc(C(=O)c2c[nH]c3c(F)cc(F)cc3c2=O)cc1	2	25	.	0	7	-1
CCCCN1C2=C(C(=O)CCC2)C(c2ccc(Cl)c(Cl)c2)C2=C1c1ccccc1C2=O (stereo unspecified)	-3	.	60*	-20	-21	-2
O=[N+]([O-])c1ccc(/C=C/C2=NN(c3ccccc3)C(c3ccco3)C2)o1 (stereo unspecified)	.	54*	-299	5	.	0
FC(F)(F)c1nc2ccccc2n2c(-c3ccc(Cl)cc3Cl)nnc12	-5	.	2	-1	-17	0
CCNC(=S)N1CCC(C(=O)c2ccc(F)cc2)CC1	.	.	-6	.	.	2
O=C(NC1CCN(Cc2ccc(Cl)c(Cl)c2)CC1)c1ccccc1	11	3	.	16	0	0
O=C(NCc1ccc(F)cc1)C1CCN(S(=O)(=O)c2ccc3c(c2)OCCCO3)CC1	16	14	.	2	25	-1
COc1ccccc1N1CCN(Cc2ccc(O)c3ncccc23)CC1	31	-32	.	76*	-3	-1
CC(C)(C)OC(=O)CC[C@@H](C(=O)N1CCN(C(=O)OC(C)(C)C)CC1)n1cc(C(CO)NC(=O)OC(C)(C)C)nn1 (stereo partly specified)	11	4	-7	-13	10	3
COc1ccc(C2C(C(=O)Nc3cccc(OC)c3)c3ccccc3C(=O)N2C)cc1 (stereo unspecified)	1	-6	-4	-7	23	1
COc1ccc(CCNC(=O)CCOc2ccc(C)cc2)cc1OC	-26	7	23	5	-22	0
CCC(C)(C)NC(=O)CN(C(=O)c1csnn1)c1ccccc1-c1ccccc1	-17	-15	.	2	4	-1
CC[n+]1c(/C=C/c2cc([N+](=O)[O-])ccc2O)ccc2ccccc21	-21	-7	-4	4	-13	1
CC(NNC(=S)N1CCN(c2ccccn2)CC1)c1nccc2ccccc12 (stereo unspecified)	.	.	-11	93*	.	-1
Cc1ccc(Nc2nc(N)nc(CCl)n2)cc1	-22	19	15	-17	-2	-1
Oc1[nH]c2ccc(Br)cc2c1N=NC(=S)N1CCOCC1	22	.	31	86*	-3	0
Clc1cccc(-c2nc(-c3ccccn3)no2)c1	-14	.	-12	-21	-112	-4
CN1CCN(C2=C(Cl)C(=O)c3ccccc3C2=O)CC1	.	.	58*	17	.	-3
COc1ccc(-n2c(C)cc(C(=O)Cn3nnc4ccccc4c3=O)c2C)cc1	-10	.	.	-50	-22	2
Cc1ccc(-n2nc(C)c3c(C)cc(=O)[nH]c32)cc1	-7	4	.	4	7	22*
CN(C)c1ccc(C=c2c3cc([N+](=O)[O-])ccc3n3c2cc(-c2ccccc2)[n+]3C)cc1	.	.	46	81*	.	-4
Cc1nnsc1C(=O)N/N=C/c1ccc2ccccc2c1O	43	-12	23	86*	-18	-1

Source: PubChem (Sanford-Burnham Center for Chemical Genomics)
